≈ marks a conversion by molar mass, not a printed value. Calls of active or inactive are those of the source. The calls are words filed in the database; no cut-off is given here.
Key:
Fusarium oxysporum [1] = experiment: Fungicidal activity against Fusarium oxysporum at 30 uM after 72 hrs by microtiter plate assay; assay type: functional, organism-based
Method in brief: (§1)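 After 72 h of microtiter broth exposure at 30 µM, 20 µL from each well was plated onto compound-free potato dextrose agar and incubated 3 days at 28 °C. No regrowth was scored fungicidal; regrowth was scored fungistatic.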

Fusarium solani [2] = experiment: Fungicidal activity against Fusarium solani at 30 uM after 72 hrs by microtiter assay; assay type: functional, organism-based; method in brief: as §1
Fusarium proliferatum [3] = experiment: Fungistatic activity against Fusarium proliferatum at 30 uM after 72 hrs by microtiter plate assay; assay type: functional, organism-based
Method in brief: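 Conidia come from 7-day potato dextrose agar cultures, filtered and set photometrically (625 nm) to 3 × 10^5 conidia/mL. They are exposed to compound at 30 µM in 96-well microdilution broth at 24 ± 1 °C under a 12 h photoperiod. After 72 h, 20 µL per well is subcultured on drug-free potato dextrose agar at 28 °C for 3 days. No regrowth is scored fungicidal; regrowth is scored fungistatic.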

Fusarium solani [4] = experiment: Antimicrobial activity against Fusarium solani at 0.3 uM after 48 hrs by microtiter assay; assay type: functional
Method in brief: (§2)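 96-well microdilution broth assay with conidia (3 × 10^5 conidia/mL, harvested from 7-day PDA cultures and filtered) against F. oxysporum, F. proliferatum and F. solani at 0.3, 3 and 30 µM. Plates were held at 24 ± 1 °C under a 12 h photoperiod. Growth was read at 620 nm at 24, 48 and 72 h and reported as percent inhibition from mean absorbance with standard error.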

Fusarium proliferatum [5] = experiment: Antimicrobial activity against Fusarium proliferatum at 30 uM after 72 hrs by microtiter assay; assay type: functional; method in brief: as §2
Fusarium proliferatum [6] = experiment: Antimicrobial activity against Fusarium proliferatum at 3 uM after 72 hrs by microtiter assay; assay type: functional; method in brief: as §2
Aspergillus fumigatus = experiment: Antimicrobial activity against Aspergillus fumigatus ATCC 90906; assay type: functional, organism-based
[7] = system: Mycobacterium intracellulare; experiment: Antimicrobial activity against Mycobacterium intracellular ATCC 23068; assay type: functional, organism-based
Fusarium solani [8] = experiment: Antimicrobial activity against Fusarium solani at 30 uM after 72 hrs by microtiter assay; assay type: functional; method in brief: as §2
Cryptococcus neoformans = experiment: Antimicrobial activity against Cryptococcus neoformans ATCC 90113; assay type: functional, organism-based
Fusarium oxysporum [9] = experiment: Antimicrobial activity against Fusarium oxysporum at 3 uM after 48 hrs by microtiter assay; assay type: functional; method in brief: as §2
Fusarium oxysporum [10] = experiment: Antimicrobial activity against Fusarium oxysporum at 30 uM after 72 hrs by microtiter assay; assay type: functional; method in brief: as §2
Leishmania donovani = experiment: Antiparasitic activity against Leishmania donovani; assay type: functional, organism-based
Fusarium solani [11] = experiment: Antimicrobial activity against Fusarium solani at 3 uM after 72 hrs by microtiter assay; assay type: functional; method in brief: as §2
Fusarium solani [12] = experiment: Antimicrobial activity against Fusarium solani at 0.3 uM after 72 hrs by microtiter assay; assay type: functional; method in brief: as §2
Fusarium oxysporum [13] = experiment: Antimicrobial activity against Fusarium oxysporum at 3 uM after 72 hrs by microtiter assay; assay type: functional; method in brief: as §2
[14] = system: Mycobacterium tuberculosis; experiment: Antibacterial activity against Mycobacterium tuberculosis H37Rv at 16 ug/mL by micro plate alamar blue assay; assay type: functional
Method in brief: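 M. tuberculosis H37Rv ATCC 27294 grown in BACTEC 12B medium; microplate Alamar blue assay (MABA). Primary screen at a single concentration of 16 µg/mL, read as percent inhibition.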

Fusarium oxysporum [15] = experiment: Antimicrobial activity against Fusarium oxysporum at 30 uM after 48 hrs by microtiter assay; assay type: functional; method in brief: as §2
Fusarium solani [16] = experiment: Antimicrobial activity against Fusarium solani at 30 uM after 48 hrs by microtiter assay; assay type: functional; method in brief: as §2
Fusarium proliferatum [17] = experiment: Antimicrobial activity against Fusarium proliferatum at 3 uM after 48 hrs by microtiter assay; assay type: functional; method in brief: as §2
Fusarium proliferatum [18] = experiment: Antimicrobial activity against Fusarium proliferatum at 0.3 uM after 72 hrs by microtiter assay; assay type: functional; method in brief: as §2
Fusarium solani [19] = experiment: Antimicrobial activity against Fusarium solani at 3 uM after 48 hrs by microtiter assay; assay type: functional; method in brief: as §2
Candida albicans = experiment: Antimicrobial activity against Candida albicans ATCC 90028; assay type: functional, organism-based
Fusarium oxysporum [20] = experiment: Antimicrobial activity against Fusarium oxysporum at 0.3 uM after 48 hrs by microtiter assay; assay type: functional; method in brief: as §2
[21] = system: Mycobacterium tuberculosis; experiment: Antibacterial activity against Mycobacterium tuberculosis H37Rv by micro plate alamar blue assay; assay type: functional
Fusarium oxysporum [22] = experiment: Antimicrobial activity against Fusarium oxysporum at 0.3 uM after 72 hrs by microtiter assay; assay type: functional; method in brief: as §2
Fusarium proliferatum [23] = experiment: Antimicrobial activity against Fusarium proliferatum at 0.3 uM after 48 hrs by microtiter assay; assay type: functional; method in brief: as §2
Fusarium proliferatum [24] = experiment: Antimicrobial activity against Fusarium proliferatum at 30 uM after 48 hrs by microtiter assay; assay type: functional; method in brief: as §2

For `C/C=C1\NC(=O)[C@H](Cc2ccccc2)NC(=O)[C@@H](C(C)C)NC(=O)[C@@H]([C@@H](C)CC)NC(=O)[C@H](NC(=O)[C@H](NC(=O)[C@H](CCCN)NC(=O)[C@H]2CCCN2C(=O)[C@@H](NC(=O)[C@H](NC(=O)[C@H](NC(=O)[C@@H](NC(=O)CCCC(C)C)C(C)C)C(C)=O)C(C)C)C(C)C)[C@@H](C)CC)[C@@H](C)OC(=O)[C@H](C(C)C)NC1=O`, the Activity (Fusarium oxysporum [1]) was “Active”, the Activity (Fusarium solani [2]) was “Active” and the Activity (Fusarium proliferatum [3]) was “Active”.

Compound `C/C=C1\NC(=O)[C@H](Cc2ccccc2)NC(=O)[C@@H](C(C)C)NC(=O)[C@@H]([C@@H](C)CC)NC(=O)[C@H](NC(=O)[C@H](NC(=O)[C@H](CCCNCCCCCC)NC(=O)[C@H]2CCCN2C(=O)[C@H](NC(=O)[C@@H](NC(=O)[C@@H](NC(=O)[C@H](NC(=O)CCCC(C)C)C(C)C)[C@@H](C)O)C(C)C)C(C)C)[C@@H](C)CC)[C@@H](C)OC(=O)[C@H](C(C)C)NC1=O` has an inhibition at 0.3 µM (Fusarium solani [4]) of 0%, an inhibition at 30 µM (Fusarium proliferatum [5]) of 92.8% and an inhibition at 3 µM (Fusarium proliferatum [6]) of 0%. The MFC (Aspergillus fumigatus) was 20 µM (≈ 31.2 µg/mL), the MIC (Aspergillus fumigatus) was 10 µM (≈ 15.6 µg/mL) and the MBC [7] was > 20 µM. For the same compound, the MIC [7] was > 20 µM, the inhibition at 30 µM (Fusarium solani [8]) was 94.7% and the MFC (Cryptococcus neoformans) was 10 µM (≈ 15.6 µg/mL). It also gave an MIC (Cryptococcus neoformans) of 5 µM (≈ 7.81 µg/mL), an inhibition at 3 µM (Fusarium oxysporum [9]) of 0% and an inhibition at 30 µM (Fusarium oxysporum [10]) of 89%. It also gave an IC90 (Leishmania donovani) of 34 mg/L (≈ 21.8 µM), an inhibition at 3 µM (Fusarium solani [11]) of 0% and an inhibition at 0.3 µM (Fusarium solani [12]) of 0%. For the same compound, the inhibition at 3 µM (Fusarium oxysporum [13]) was 0%, the inhibition at 16 µg/mL [14] was 88% and the inhibition at 30 µM (Fusarium oxysporum [15]) was 93.6%. It also gave an inhibition at 30 µM (Fusarium solani [16]) of 94.3%, an inhibition at 3 µM (Fusarium proliferatum [17]) of 0% and an inhibition at 0.3 µM (Fusarium proliferatum [18]) of 0%. It also gave an inhibition at 3 µM (Fusarium solani [19]) of 0%, an MFC (Candida albicans) of 20 µM (≈ 31.2 µg/mL) and an MIC (Candida albicans) of 20 µM (≈ 31.2 µg/mL). The inhibition at 0.3 µM (Fusarium oxysporum [20]) was 0%, the MIC [21] was > 16 mg/L and the inhibition at 0.3 µM (Fusarium oxysporum [22]) was 0%. For the same compound, the inhibition at 0.3 µM (Fusarium proliferatum [23]) was 0% and the inhibition at 30 µM (Fusarium proliferatum [24]) was 95.3%.
